# Wnt bcat act – Wnt/beta-catenin pathway activation | Wnt/beta-catenin reporter cell assay, activator, plate reader | activation, % at 9.35 µM | 1.2% of 300,000 active | AID 743398; in the data active = activation above about 30%, passing the limit was not always enough; inconclusive = no clear call, values can overlap the other calls;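 note: 0% = neutral control wells and 100% = positive control wells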
# SR-BI DiI-HDL act – enhances SR-BI lipid uptake from DiI-HDL; 0.096% of 320,000 active; activation, % at 12.5 µM; CHO ldlA[mSR-BI] cells, DiI-HDL uptake fluorescence, 3 h; 100 = double the neutral-control signal;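 active = mean replicate activation of at least 60% and every replicate at or above 60%; inconclusive = mean or all-replicate condition met, but not both; inactive = mean below 60% and not all replicates reaching 60%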;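 note: 0% = median plate neutral-control signal and 100% = twice that signal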
#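 material = CHO ldlA[mSR-BI] cells | medium = Ham's F12 with 0.5% BSA, HEPES 25 mM, pH 7.4 | reagent = fluorescent DiI-HDL, 10 µg/mL final | compound dosing = single-point compound dose | incubation = 3 h, 37 °C | measured by = bottom-read fluorescence, 550/595 nm | measure = HDL uptake via cellular fluorescence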
# MITF TRPM1 HTS – activators of MITF-driven TRPM1 promoter activity in SK-MEL-5 cells | SK-MEL-5 TRPM1-promoter luciferase, 24 h; % of positive control, neutral wells = 0 | 0.75% of 300,000 active | activation, % at 12.5 µM;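 active = mean activation of at least 80% with every replicate also reaching 80%; inconclusive = mean reaches 80% but some replicate falls short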;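 note: 0% = neutral control wells and 100% = parthenolide positive control wells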
# HSF-1 act – increases HSF-1 driven luciferase reporter signal; 1.7% of 300,000 active; activation, % at 9 µM; NIH3T3-HGL HSF-1 luciferase reporter, MG132, 8 h; 100% = twice DMSO control signal;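 active = mean replicate activation of at least 50% with a set share of replicates each reaching 50%; inconclusive = only one of those two conditions met; inactive = mean below 50% and too few replicates reaching it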;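 note: 0% = median of the neutral control wells and 100% = twice that signal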
# SR-BI DiI inh – mouse SR-BI HDL lipid transfer inhibition; 0.96% of 320,000 active; Q61009; AID 488896; ldlA[mSR-BI] CHO cells, DiI-HDL uptake fluorescence, 3 h; inhibition, % at 12.5 µM;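 active = mean replicate inhibition of at least 70% and a set share of replicates each scoring 70 or more; inconclusive = meets just one of the two criteria; inactive = fails both criteria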;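 note: 0% = median of neutral control wells and 100% = median of positive control wells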
# Target sequence (Q61009 whole entry, looked up): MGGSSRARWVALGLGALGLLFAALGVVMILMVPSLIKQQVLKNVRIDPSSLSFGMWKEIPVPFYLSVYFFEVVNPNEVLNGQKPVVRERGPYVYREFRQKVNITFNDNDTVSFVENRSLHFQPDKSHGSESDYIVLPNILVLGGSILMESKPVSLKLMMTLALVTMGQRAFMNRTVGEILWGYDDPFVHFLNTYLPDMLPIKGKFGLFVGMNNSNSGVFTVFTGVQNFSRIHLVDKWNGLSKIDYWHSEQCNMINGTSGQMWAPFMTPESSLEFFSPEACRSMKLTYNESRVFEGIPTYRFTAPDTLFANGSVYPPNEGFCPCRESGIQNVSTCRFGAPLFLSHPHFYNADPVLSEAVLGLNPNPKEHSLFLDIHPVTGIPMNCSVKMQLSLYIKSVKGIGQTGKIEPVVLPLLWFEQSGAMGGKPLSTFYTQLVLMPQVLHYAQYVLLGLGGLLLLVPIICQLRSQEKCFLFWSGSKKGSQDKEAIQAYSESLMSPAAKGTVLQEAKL
# Numbers without * were called inactive; ? = inconclusive; nt = no result given. Compounds with a hit are over-represented: about 3.6% of the library has one in this group of screens.
SMILES,Wnt bcat act,SR-BI DiI-HDL act,MITF TRPM1 HTS,HSF-1 act,SR-BI DiI inh
CCc1cc(=O)oc2cc3occ(-c4ccc(OC)c(F)c4)c3cc12,-9,-59,-30,-19,76*
O=C(COC(=O)C1COc2ccccc2O1)c1ccccc1 (configuration not stated),-2,nt,nt,nt,nt
O=C1CC(c2ccccc2)CC(O)=C1C=Nc1cccc(Cl)c1 (configuration not stated),3,2,-2,120*,-2
Cc1ccc(C(=O)N/N=C/c2cc(Br)ccc2O)cn1,0,-75,nt,12,75*
Cc1sc2c(c1C)C(=O)NC(c1ccccc1F)N2 (configuration not stated),32*,-7,33,34,7
COC(=O)C1=C(C)N(Cc2ccccc2C(F)(F)F)C(=NCc2ccc(OC)cc2)NC1c1ccc(C(F)(F)F)cc1 (configuration not stated),-23,nt,nt,nt,nt
O=C(Nc1cccc(NC(=O)c2c(F)cccc2F)n1)c1c(F)cccc1F,-2,-61,-6,13,61
Cc1ccc(CN(C)C(=O)C2CCC(=O)N(CCc3ccccc3)C2)o1 (configuration not stated),8,8,16,195*,-8
O=C1C=C(O)c2[nH]c(=O)ccc2C1=O,-4,8,7,nt,-8
COc1ccc(CC(=O)O/N=C(\N)c2ccc(OC)cc2)cc1,23,22,nt,18,-22
COc1ccc(Cc2c(-c3ccc(Cl)cc3)nc3cc(C)c(Br)c(C)n23)c(C)c1,-2,nt,nt,nt,nt
COc1ccccc1NC(=O)c1ccc(COc2ccccc2OC)o1,2,-34,8,5,34
O=C(CSC1=NNC(c2ccccn2)S1)Nc1cccc(Cl)c1 (configuration not stated),-4,-78,nt,-37,78*
O=c1ccc(-c2nc3ccccc3n2C(CCc2ccccc2)c2nc3ccccc3[nH]2)c[nH]1 (configuration not stated),-2,nt,nt,nt,nt
C/C=C1\COC(C(=O)NCc2ccccc2)(C(F)(F)F)C=C1C=C1CCCCC1 (configuration not stated),0,-52,4,71*,52
Cc1cc(C)c(C(=O)CSc2nnc(N)s2)cc1C,3,13,13,23,-13
CC(=S)/C=C1\Sc2ccccc2N1C,1,12,-1,-5,-12
COC(=O)c1ccccc1COc1cccn2c(N(C)C(=O)CCC3CCCC3)c(C)nc12,-4,nt,nt,nt,nt
Cc1ccc(-c2cc(N)n3nc(-c4ccc(C)cc4)cc3n2)cc1,-2,19,12,18,-19
CC(C)Cc1cc(C(=O)Nc2ccc3c(c2)OCO3)no1,58*,1,58,16,-1
Cc1ccc(-c2nnc(OCc3nc4ccccc4n3C)c3ccccc23)cc1,1,nt,-2,-4,nt
COc1ccc2cc(CCNC(=O)c3ccco3)c(=O)[nH]c2c1,34*,2,54,29,-2
Cc1ccc(C(=O)NNC(=O)c2cc3ccccc3cc2O)cc1,-3,-123,nt,32,123*
Cc1scc(C(=O)N/N=C/c2ccc(Cl)s2)c1C,58*,1,44,-5,-1
CC(C)Cc1ccc(-c2cc3nc(NCCCn4ccnc4)ccn3n2)cc1,-3,nt,nt,nt,nt
SMILES,Wnt bcat act,SR-BI DiI-HDL act,MITF TRPM1 HTS,HSF-1 act,SR-BI DiI inh
COC(=O)Cn1c(=NC(=O)c2ccc(Cl)s2)sc2cc(C)ccc21,nt,-54,85*,-17,54
C=CCn1c(C)cc(C(=O)COC(=O)c2cncc(Br)c2)c1C,-3,-14,93*,nt,14
Cc1ccc(-n2ncc3c(=O)n(CC(=O)N(C)C)cnc32)cc1C,5,-2,nt,8,2
Cc1[nH]n(-c2ccccc2)c(=O)c1/C=N/Nc1nncc(-c2ccccc2)n1,1,-91,-46,-5,91*
Cc1ccccc1C(c1ncccc1C)N(C)C(=O)C1CCN(CCOc2ccc(Cl)cc2Cl)CC1 (configuration not stated),-4,nt,nt,nt,nt
Cc1ccc(-c2nc3ccc(Cl)cn3c2Cc2cccc(Cl)c2)cc1,46*,nt,nt,nt,nt
COc1ccc(C)cc1NCc1cccc(OC)c1OC,nt,-5,-5,4,5
Cc1ccccc1-n1c(-c2ccc(Cl)cc2)cnc1SCC(=O)NC1CCS(=O)(=O)C1 (configuration not stated),nt,25,5,70*,-25
COC(=O)[C@@]12C[C@@H](CC(=O)N3CCSCC3)C(=O)N(Cc3ccco3)C1=CCC(C)(C)C2,-1,nt,nt,nt,nt
CN(Cc1ccccc1)S(=O)(=O)c1ccc(Cl)c(C(=O)N2CCOCC2)c1,-2,nt,nt,nt,nt
